Assay results published in ChEMBL document CHEMBL4354871, “Discovery of Selective Small Molecule Degraders of BRAF-V600E” (J Med Chem, 2020).
Active and inactive are the calls of the source. The rule behind the calls is not given here.

Tests used:
[1] = system: Protein cereblon/Serine/threonine-protein kinase B-raf (Homo sapiens), P15056+Q96SW2 [V600E]; assay: Protac activity at CRBN/BRAF V600E mutant in human A375 cells assessed as reduction in BRAF V600E mutant-mediated ERK phosphorylation at 1 to 1000 nM incubated for 16 hrs by immunoblotting; type: cell-based
Summary of the method: (§1)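 A375 cells (BRAF-V600E, DMEM with 10% FBS, 37 °C, 5% CO2) were exposed to DMSO or a serial dilution of degrader for 16 h. Cells were lysed in cold RIPA with protease and phosphatase inhibitors, protein was measured by BCA, and samples were run on SDS-PAGE. Blots were probed for BRAF, p-ERK1/2 and α-tubulin, detected by ECL, and bands were quantitated.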

[2] = system: A-375; assay: Inhibition of colony formation in human A375 cells at 40 to 1000 nM incubated for 7 days by crystal violet staining based assay; type: functional, cell-based
Summary of the method: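 A375 plated at 200 cells/well, dosed the following day with DMSO or compound. After seven days, cells fixed and stained with 0.5% crystal violet, and colonies counted. Data as mean ± SD; Student's t-test against corresponding control groups.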

[3] = system: Protein cereblon/Serine/threonine-protein kinase B-raf (Homo sapiens), P15056+Q96SW2 [V600E]; assay: Protac activity at CRBN/BRAF V600E mutant kinase domain (unknown origin) expressed in human A375 cells assessed as induction of BRAF V600E mutant degradation at 1 to 1000 nM incubated for 16 hrs by immunoblotting; type: cell-based
Summary of the method: (§2)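 A375 lines stably expressing the BRAF-V600E or wild-type BRAF kinase domain were made by lentiviral transduction and kept in 1 µg/mL puromycin. They were treated with DMSO or a 3-fold serial dilution of compound for 16 h. Kinase-domain levels were read by immunoblotting of RIPA lysates with ECL and band quantitation.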

[4] = system: Protein cereblon/Serine/threonine-protein kinase B-raf (Homo sapiens), P15056+Q96SW2 [V600E]; assay: Protac activity at CRBN/BRAF V600E mutant in human A375 cells assessed as induction of BRAF V600E mutant degradation at 500 nM incubated for 6 hrs after 1 hr pre-treatment with 200 nM proteasome inhibitor bortezomib by immunoblotting
[5] = system: Protein cereblon/Serine/threonine-protein kinase B-raf (Homo sapiens), P15056+Q96SW2 [V600E]; assay: Protac activity at CRBN/BRAF V600E mutant in human A375 cells assessed as induction of BRAF V600E mutant degradation at 1 to 1000 nM incubated for 16 hrs by immunoblotting; type: cell-based; summary of the method: as §1
[6] = biological target: Serine/threonine-protein kinase B-raf (Homo sapiens, UniProt P15056, V600E); assay: Binding affinity to DNA-tagged BRAF (unknown origin) V600E mutant by KINOMEscan assay
[7] = biological target: T1, Protein cereblon/Serine/threonine-protein kinase B-raf (Homo sapiens) (UniProt P15056+Q96SW2); assay: Protac activity at CRBN/BRAF in human A549 cells assessed as induction of BRAF degradation at 15 to 1000 nM incubated for 16 hrs by immunoblotting; type: cell-based
Summary of the method: (§3)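 A549 cells carrying wild-type BRAF (DMEM, 10% FBS) were treated with DMSO or a 3-fold serial dilution of compound for 16 h. BRAF was read by immunoblotting: RIPA lysis, BCA protein assay, SDS-PAGE, anti-BRAF antibody with α-tubulin as loading control, ECL detection and densitometric quantitation.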

[8] = biological target: T2, Serine/threonine-protein kinase B-raf (Homo sapiens, UniProt P15056); assay: Binding affinity to DNA-tagged BRAF (unknown origin) by KINOMEscan assay
[9] = system: A-375; assay: Cytotoxicity in human A375 cells assessed as reduction in cell viability by Cell-titer-Lumi assay; type: functional, cell-based
Summary of the method: (§4)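 Cells grown in DMEM with 10% FBS at 37 °C, 5% CO2. Seeded at 2000 cells/well, then treated across a 12-point serial dilution. Viability read after three days by CellTiter-Lumi luminescence. IC50 obtained by nonlinear least-squares regression of dose-response curves. Lines STR-authenticated and mycoplasma-free.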

[10] = system: Protein cereblon/Serine/threonine-protein kinase B-raf (Homo sapiens), P15056+Q96SW2 [V600E]; assay: Protac activity at CRBN/BRAF V600E mutant in human A375 cells assessed as induction of BRAF V600E mutant degradation at 500 nM incubated for 6 hrs after 1 hr pre-treatment with 1 uM NEDD8-activating enzyme inhibitor […] by immunoblotting
[11] = system: Protein cereblon/Serine/threonine-protein kinase B-raf (Homo sapiens), P15056+Q96SW2 [V600E]; assay: Protac activity at CRBN/BRAF V600E mutant in human A375 cells assessed as reduction in BRAF V600E mutant-mediated ERK phosphorylation at 1 to 1000 nM incubated for 2 hrs by immunoblotting; type: cell-based
[12] = system: Protein cereblon/Serine/threonine-protein kinase B-raf (Homo sapiens), P15056+Q96SW2 [V600E]; assay: Protac activity at CRBN/BRAF V600E mutant in human A375 cells assessed as induction of BRAF V600E mutant degradation at 500 nM incubated for 6 hrs after 1 hr pre-treatment with 10 uM pomalidomide by immunoblotting
[13] = system: IMR-90; assay: Cytotoxicity in human IMR90 cells assessed as reduction in cell viability at 10 nM to 10 uM by Cell-titer-Lumi assay; type: cell-based; details: imr-90, 10 nM to 10 uM; summary of the method: as §4
[14] = system: HT-29; assay: Cytotoxicity in human HT-29 cells assessed as reduction in cell viability by Cell-titer-Lumi assay; type: functional, cell-based; summary of the method: as §4
[15] = system: HaCaT; assay: Cytotoxicity in human HaCaT cells assessed as reduction in cell viability at 10 nM to 10 uM by Cell-titer-Lumi assay; type: cell-based; summary of the method: as §4
[16] = biological target: T1, Protein cereblon/Serine/threonine-protein kinase B-raf (Homo sapiens); assay: Protac activity at CRBN/BRAF kinase domain (unknown origin) expressed in human A375 cells assessed as induction of BRAF degradation at 1 to 1000 nM incubated for 16 hrs by immunoblotting; type: cell-based; summary of the method: as §2
[17] = system: WI-38; assay: Cytotoxicity in human WI38 cells assessed as reduction in cell viability at 10 nM to 10 uM by Cell-titer-Lumi assay; type: cell-based; details: wi-38, 10 nM to 10 uM; summary of the method: as §4
[18] = system: Protein cereblon/Serine/threonine-protein kinase B-raf (Homo sapiens), P15056+Q96SW2 [V600E]; assay: Protac activity at CRBN/BRAF V600E mutant in human A375 cells assessed as induction of BRAF V600E mutant degradation at 500 nM incubated for 6 hrs after 1 hr pre-treatment with 20 uM proteasome inhibitor MG132 by immunoblotting
[19] = biological target: T1, Protein cereblon/Serine/threonine-protein kinase B-raf (Homo sapiens); assay: Protac activity at CRBN/BRAF in human A549 cells assessed as induction of BRAF degradation at 1 to 1000 nM incubated for 16 hrs by immunoblotting; type: cell-based; summary of the method: as §3
[20] = system: Serine/threonine-protein kinase B-raf (Homo sapiens), P15056 [V600E]; assay: Potency index, ratio of Kd for vemurafenib to Kd of test compound for binding affinity to DNA-tagged BRAF (unknown origin) V600E mutant by KINOMEscan assay
[21] = biological target: T2, Serine/threonine-protein kinase B-raf; assay: Potency index, ratio of Kd for vemurafenib to Kd of test compound for binding affinity to DNA-tagged BRAF (unknown origin) by KINOMEscan assay

Sequence of Serine/threonine-protein kinase B-raf (Homo sapiens, UniProt P15056, V600E) (P15056 2-766 V600E limits assumed): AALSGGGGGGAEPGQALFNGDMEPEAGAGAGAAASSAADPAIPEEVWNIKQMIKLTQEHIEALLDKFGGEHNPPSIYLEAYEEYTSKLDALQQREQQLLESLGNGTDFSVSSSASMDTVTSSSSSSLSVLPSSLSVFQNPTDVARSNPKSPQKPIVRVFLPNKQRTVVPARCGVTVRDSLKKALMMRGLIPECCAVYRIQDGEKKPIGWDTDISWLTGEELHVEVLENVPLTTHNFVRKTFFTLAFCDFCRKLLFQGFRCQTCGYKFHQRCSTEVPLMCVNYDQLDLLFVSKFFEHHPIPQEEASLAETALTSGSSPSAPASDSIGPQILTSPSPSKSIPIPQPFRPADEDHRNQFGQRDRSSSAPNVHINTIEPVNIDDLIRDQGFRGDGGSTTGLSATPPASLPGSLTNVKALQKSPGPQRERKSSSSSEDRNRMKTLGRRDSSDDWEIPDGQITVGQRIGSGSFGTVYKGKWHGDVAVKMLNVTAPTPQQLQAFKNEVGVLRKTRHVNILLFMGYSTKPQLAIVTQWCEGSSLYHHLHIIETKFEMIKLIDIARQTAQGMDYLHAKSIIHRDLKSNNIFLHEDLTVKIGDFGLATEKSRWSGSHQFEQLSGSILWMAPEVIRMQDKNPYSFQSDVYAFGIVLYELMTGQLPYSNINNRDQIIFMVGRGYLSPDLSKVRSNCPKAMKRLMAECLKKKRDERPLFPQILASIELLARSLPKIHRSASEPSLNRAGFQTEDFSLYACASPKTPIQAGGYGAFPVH
T2 sequence (P15056 whole entry): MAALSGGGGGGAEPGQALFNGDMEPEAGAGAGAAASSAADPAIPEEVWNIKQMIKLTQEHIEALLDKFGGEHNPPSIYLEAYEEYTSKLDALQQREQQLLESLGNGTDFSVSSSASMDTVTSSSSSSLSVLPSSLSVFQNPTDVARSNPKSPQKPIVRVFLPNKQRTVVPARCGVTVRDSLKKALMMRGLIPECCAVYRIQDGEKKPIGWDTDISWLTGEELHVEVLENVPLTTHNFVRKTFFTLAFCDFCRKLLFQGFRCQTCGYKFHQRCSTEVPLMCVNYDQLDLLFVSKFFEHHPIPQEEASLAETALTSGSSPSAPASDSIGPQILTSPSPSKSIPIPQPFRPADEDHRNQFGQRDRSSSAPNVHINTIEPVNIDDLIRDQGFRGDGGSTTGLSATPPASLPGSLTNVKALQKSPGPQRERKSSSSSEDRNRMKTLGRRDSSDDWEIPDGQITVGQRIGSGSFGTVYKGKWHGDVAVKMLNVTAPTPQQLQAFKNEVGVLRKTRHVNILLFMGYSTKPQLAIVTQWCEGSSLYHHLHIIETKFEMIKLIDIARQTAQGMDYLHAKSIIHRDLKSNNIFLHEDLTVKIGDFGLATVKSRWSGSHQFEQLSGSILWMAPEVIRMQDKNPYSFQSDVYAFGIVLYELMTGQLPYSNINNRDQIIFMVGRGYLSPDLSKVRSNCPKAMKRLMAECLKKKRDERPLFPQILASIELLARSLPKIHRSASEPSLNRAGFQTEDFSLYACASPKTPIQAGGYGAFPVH
T1 sequence (P15056 whole entry, looked up): as the sequence (P15056 whole entry) above
T1 sequence (Q96SW2 whole entry, looked up): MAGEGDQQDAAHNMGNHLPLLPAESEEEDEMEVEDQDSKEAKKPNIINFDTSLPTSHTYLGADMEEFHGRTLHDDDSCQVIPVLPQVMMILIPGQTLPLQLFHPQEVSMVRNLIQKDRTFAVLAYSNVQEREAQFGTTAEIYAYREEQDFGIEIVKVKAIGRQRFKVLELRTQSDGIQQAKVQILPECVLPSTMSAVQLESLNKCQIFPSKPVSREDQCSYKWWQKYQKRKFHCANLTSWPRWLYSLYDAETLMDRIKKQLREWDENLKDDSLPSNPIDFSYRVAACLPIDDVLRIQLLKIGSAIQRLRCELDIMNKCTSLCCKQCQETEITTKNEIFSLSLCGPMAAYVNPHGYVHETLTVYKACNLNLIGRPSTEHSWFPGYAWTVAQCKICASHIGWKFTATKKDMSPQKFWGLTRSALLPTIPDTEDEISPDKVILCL
Sequence of Serine/threonine-protein kinase B-raf (Homo sapiens), P15056 [V600E] (P15056 whole entry V600E): as the sequence (P15056 whole entry) above, with V600E counted along it

Row | SMILES | Activity [1] | inhibition [2] | Activity [3] | Activity [4] | Activity [5] | Kd [6] | Kd [8] | IC50 [9] | Activity [10] | Activity [12] | Activity [13] | IC50 [14] | Activity [15] | Activity [16] | Activity [17] | Activity [18] | also measured
1 | CCCS(=O)(=O)Nc1ccc(F)c(-n2cc(-c3cncnc3)c3nc(N(C)C4CCN(C(=O)CCOCCOCCOCCNc5cccc6c5C(=O)N(C5CCC(=O)NC5=O)C6=O)CC4)ccc32)c1F (centres undefined) | Dose-dependent effect | Active | Active | inactive | Dose-dependent effect | 2 nM | 2.4 nM | 46.5 nM | inactive | inactive | Non-Toxic | 51 nM | Non-Toxic | inactive | Non-Toxic | inactive | Activity [7]: inactive; Activity [11]: Active
2 | CCCS(=O)(=O)Nc1ccc(F)c(C(=O)c2c[nH]c3ncc(-c4ccc(Cl)cc4)cc23)c1F [VEMURAFENIB] | – | – | – | – | – | – | – | 116 nM | – | – | – | 164 nM | – | – | – | – | –
3 | CCCS(=O)(=O)Nc1ccc(F)c(-n2cc(-c3cncnc3)c3nc(N(C)C4CCN(C(=O)CCOCCOCCOCCNc5cccc6c5C(=O)N(C5CCC(=O)N(C)C5=O)C6=O)CC4)ccc32)c1F (centres undefined) | – | – | – | – | inactive | 2.7 nM | 2.6 nM | 190 nM | – | – | Non-Toxic | 348 nM | Non-Toxic | – | Non-Toxic | – | –
4 | CCCS(=O)(=O)Nc1ccc(F)c(C(=O)c2c[nH]c3ncc(-c4ccc(CNC(=O)CCCCNc5ccc6c(c5)C(=O)N(C5CCC(=O)NC5=O)C6=O)cc4)cc23)c1F (centres undefined) | Dose-dependent effect | Active | Active | inactive | Dose-dependent effect | 14.4 nM | 9.5 nM | 500 nM | inactive | inactive | Non-Toxic | 124 nM | Non-Toxic | inactive | Non-Toxic | inactive | Activity [19]: inactive; Ratio [20]: 4 to 5; Ratio [21]: 4 to 5
5 | CCCS(=O)(=O)Nc1ccc(F)c(C(=O)c2c[nH]c3ncc(-c4ccc(CNC(=O)CCCCNc5ccc6c(c5)C(=O)N(C5CCC(=O)N(C)C5=O)C6=O)cc4)cc23)c1F (centres undefined) | – | – | – | – | inactive | 7.3 nM | 5.1 nM | 492 nM | – | – | Non-Toxic | 459 nM | Non-Toxic | – | Non-Toxic | – | –
6 | CCCS(=O)(=O)Nc1ccc(F)c(-n2cc(-c3cncnc3)c3nc(N(C)C4CCN(CC)CC4)ccc32)c1F [XP-102] | – | – | – | – | – | 0.33 nM | 0.37 nM | 6.3 nM | – | – | – | 1.7 nM | – | – | – | – | –
